Screening data as filed in PubChem.
Compounds with a hit are over-represented: about 1.8% of the library has one in this group of screens.
M5 ag – agonists of human muscarinic M5 receptor (CHRM5) | activation, % at 3 µM | hit rate 0.19% among 360,000 | CHO-K1 hM5 cells, Fluo-8 calcium fluorescence; 0% DMSO wells, 100% maximal acetylcholine response | AID 624037;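 active means activation above the run's mean over test compounds plus 3 SD, cut at about 23% in these data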;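 further: signal is peak over basal fluorescence ratio across the kinetic read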
CHRM4 antagonist – antagonists of human muscarinic M4 receptor (CHRM4); P08173; CHO-hM4 cells, ACh EC80, Fluo-8 calcium fluorescence; inhibition, % at 3 µM; hit rate 0.73% among 360,000;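 active means inhibition above its plate's cutoff, the mean inhibition of sample wells plus 3 SD, cut at about 27% in these data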;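 further: 0% = acetylcholine EC80 with DMSO and 100% = DMSO without agonist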
Target sequence (P08173 whole entry, looked up): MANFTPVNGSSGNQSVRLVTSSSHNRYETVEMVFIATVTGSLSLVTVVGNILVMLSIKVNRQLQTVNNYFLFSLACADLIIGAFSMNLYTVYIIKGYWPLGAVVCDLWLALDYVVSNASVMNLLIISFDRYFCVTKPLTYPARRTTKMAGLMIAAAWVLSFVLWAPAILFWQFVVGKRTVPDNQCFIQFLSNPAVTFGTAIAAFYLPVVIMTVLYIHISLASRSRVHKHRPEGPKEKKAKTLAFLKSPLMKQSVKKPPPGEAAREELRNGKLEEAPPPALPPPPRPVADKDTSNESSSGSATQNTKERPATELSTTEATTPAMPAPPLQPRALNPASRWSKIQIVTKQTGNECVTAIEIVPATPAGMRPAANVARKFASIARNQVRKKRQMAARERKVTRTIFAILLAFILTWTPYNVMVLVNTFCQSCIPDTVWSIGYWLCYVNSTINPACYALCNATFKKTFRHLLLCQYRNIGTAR
CHRM4 agonist – CHRM4 agonism in calcium assay; P08173; CHO-K1 hM4/Gqi5, Fluo-8 calcium fluorescence; vehicle 0%, full acetylcholine response 100%; activation, % at 3 µM; hit rate 0.14% among 360,000;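 active means activation above the run mean over all test wells plus 3 SD, cut at about 32% in these data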;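 further: peak over basal fluorescence ratio per well then scaled between controls; 0% = DMSO wells and 100% = acetylcholine at EC100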
CHRM5 antagonist – blocks acetylcholine activation of human M5 receptor. inhibition, % at 3 µM. hit rate 0.59% among 360,000. CHO-hM5 cells, Fluo-8 calcium fluorescence, ACh EC80;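 active means inhibition above a per-plate cutoff, the mean of that plate's test compounds plus 3 SD, cut at about 27% in these data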;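 further: 0% = acetylcholine EC80 with DMSO and 100% = DMSO without agonist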
M5 PAM – CHRM5 positive allosteric modulation; CHO-K1 hM5, Fluo-8 calcium, ACh EC20 PAM; 0% = ACh EC20, 100% = ACh EC100; activation, % at 3 µM; hit rate 0.3% among 360,000; AID 624038;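 active means activation above the run cutoff, the mean activation of all test compounds plus 3 SD, cut at about 18% in these data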
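Assay system: CHO-K1 hM5 cells / Incubation: Fluo-8 loading 80 min at 37 °C plus 30 min room temperature / Technique: Fluo-8 calcium dye fluorescence, kinetic read / Repeats: single replicate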
M4 PAM – potentiates acetylcholine response at human M4 receptor | P08173 | AID 624126 | activation, % at 3 µM | CHO-K1 hM4/Gqi5, Fluo-8 calcium fluorescence, ACh EC20; 0% = ACh EC20, 100% = maximal ACh | hit rate 0.4% among 360,000;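 active means activation above its plate's cutoff, the mean activation of sample wells plus 3 SD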
* marks the source's active call; other numbers are inactive results; ! = not active in a repeat.

SMILES | M5 ag | CHRM4 antagonist | CHRM4 agonist | CHRM5 antagonist | M5 PAM | M4 PAM
Cc1ccc(S(=O)(=O)N(CC(=O)NCc2ccncc2)Cc2ccc(F)cc2)cc1 | -3 | 4 | 4 | 7 | 1 | 1
COc1ccc(C2(C)NC(=O)N(CC(=O)Nc3cccnc3Cl)C2=O)cc1 (stereo not given) | 10 | 4 | 2 | 4 | -4 | -2
C[N+]1(CC2COC3(CCCCC3)O2)CCCC1 (stereo not given) | -7 | 4 | 0 | 8 | -5 | -10
CCN1CCN(c2ccc(S(=O)(=O)N3CCCCC3)cc2NC(=O)Cc2ccccc2)CC1 | -1 | 12 | 1 | 5 | -2 | -6
COc1ccc(NC(=O)CSc2nnc(N)s2)cc1S(=O)(=O)N1CCCCC1 | 0 | 10 | 0 | 9 | -5 | -1
O=C(CN1CCN(c2ccccc2)CC1)Nc1ccc(-n2cnnn2)cc1 | 1 | 30* | 2 | -1 | -2 | 0
COc1ccc([C@H]2C[C@H](O)C[C@@H](CCn3cc(-c4ccccc4)nn3)O2)cc1 | 3 | -2 | 3 | 2 | -6 | 3
Cc1cc(C(=O)Nc2cc(S(C)(=O)=O)ccc2Cl)c(C)o1 | -2 | 2 | 0 | 11 | -1 | -1
CCOC(=O)c1ccc(NC(=S)NN)cc1 | -5 | -12 | 1 | -14 | 11 | 20*
Cc1cccc(N2C(=O)c3ccc(C(=O)Nc4c[nH]c(=O)[nH]c4=O)cc3C2=O)c1 | -1 | 27* | 1 | -5 | 6 | 16
Cc1ccc(C2/C(=C(\O)c3c(C)nc4c(C)cccn34)C(=O)C(=O)N2CCN(C)C)o1 (stereo not given) | 7 | -8 | 16 | 4 | -9 | -8
OC[C@@H]1CN(Cc2ccc(-c3ccccc3)cc2)C[C@H](n2cnc3c(Nc4ccccc4)ncnc32)O1 | 3 | 37* | 21 | 22 | -15 | -11
CC1CCCN(CCCCOc2cccc(Br)c2)C1 (stereo not given) | -8 | 35* | 4 | 5 | -18 | -18
CC(=C/c1ccc(C(C)C)cc1)/C=N/NC(=O)Cn1nnnc1N | -15 | -9 | 0 | 30* | -12 | -1
CCn1c(SCC(=O)c2cc(OC)ccc2OC)nnc1C(C)C | -7 | -12 | 1 | -9 | 7 | 19*
COC(=O)[C@@]1(Sc2ccc(C)cc2)CC(=O)N(c2ccc(Cl)cc2)[C@@H]1c1ccccc1 | -1 | -2 | 0 | -6 | -3 | 1
O=C(c1noc2c1CCCC2)N1CCN(c2ccc(F)cc2)CC1 | 2 | 29* | 3 | -1 | 3 | 3
COc1cccc(C(=O)OCCN2CCCCC2)c1 | -7 | 1 | 1 | 30* | 2 | 2
COc1ccc(-n2nc3c(c2NC(=O)c2ccc(Br)o2)CS(=O)(=O)C3)cc1 | -3 | 6 | 4 | 4 | -1 | 24*
CCCc1cc(=O)[nH]c(SCC(=O)N(C)CC(=O)Nc2ccc(F)cc2)n1 | -1 | -1 | -1 | 4 | 0 | -3
O=C(O)c1ccccc1C(=O)Nc1ccccn1 | 0 | 10 | 0 | -3 | -2 | 7
COCCCN(C(=S)NC(=O)c1ccc(C(C)(C)C)cc1)c1c(N)n(Cc2ccccc2)c(=O)[nH]c1=O | -2 | -2 | 2 | 6 | -1 | 27*
CCCCNC(=O)c1nc(C2CCN(S(=O)(=O)c3c(F)cccc3F)CC2)oc1-c1ccccc1 | -1 | 2 | -1 | -5 | 4 | -4
CCC(C(=O)NCCC(C)C)n1ccc2cc(S(=O)(=O)N3CCCCC3)ccc21 (stereo not given) | 0 | 11 | 18 | 34* | -12 | -14
CC(=O)Nc1ccc(C(=O)CN2C(=O)NC3(CCOc4ccccc43)C2=O)c(F)c1 (stereo not given) | 6 | 8 | 13 | 8 | -3 | 0
COCCn1c(=NC(=O)CCS(=O)(=O)c2ccccc2)sc2ccccc21 | -1 | 2 | 9 | -1 | -2 | -4
COc1ccc(C2=Nn3c(nnc3-c3ccccc3OC)SC2)cc1OCC1CC1 | -11 | 4 | 2 | -3 | -6 | 12
